Measurements published in ChEMBL document CHEMBL5058577, “EUbOPEN Chemogenomics Library 2 (Multiplex)” (2022).

System: Fibroblast
Test: Multiplex assay against human fibroblast
Type: toxicity, cell-based
Summary of the method: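 Live cells were stained at seeding with Hoechst33342, BioTracker Green Microtubule Cytoskeleton Dye, MitoTracker Red and Annexin V Alexa Fluor 680, then imaged on a CQ1 microscope at 37°C and 5% CO2 after compound addition. CellPathfinder machine-learning gating split cells into Hoechst high-intensity objects or normal cells. Normal cells were split into healthy, pyknosed or fragmented nuclei, and pyknosed cells into mitotic or apoptotic. Tubulin, mitochondrial-mass and membrane-permeability phenotypes are per cents of healthy-nucleus cells.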

[1] = 12 h, 1 µM, compound concentration 1 uM, replicate 1
[2] = 12 h, 1 µM, compound concentration 1 uM, replicate 2
[3] = 12 h, 10 µM, compound concentration 10 uM, replicate 1
[4] = 12 h, 10 µM, compound concentration 10 uM, replicate 2
[5] = 24 h, 1 µM, compound concentration 1 uM, replicate 1
[6] = 24 h, 1 µM, compound concentration 1 uM, replicate 2
[7] = 24 h, 10 µM, compound concentration 10 uM, replicate 1
[8] = 24 h, 10 µM, compound concentration 10 uM, replicate 2
[9] = 48 h, 1 µM, compound concentration 1 uM, replicate 1
[10] = 48 h, 1 µM, compound concentration 1 uM, replicate 2
[11] = 48 h, 10 µM, compound concentration 10 uM, replicate 1
[12] = 48 h, 10 µM, compound concentration 10 uM, replicate 2

## O=C(NCCN1CCC(n2c(=O)[nH]c3cc(Cl)ccc32)CC1)c1ccc(F)cc1 [HALOPEMIDE]
[1]
  Population Apoptotic (%): 32%
  Population Fragmented Nuclei (%): 11%
  Population Healthy Nuclei (%): 62%
  Population Hoechst High Intensity Objects (%): 0%
  Population Membrane Permeable-Phenotype (%): 1%
  Population Mitochondria Different-Phenotype (%): 10%
  Population Mitotic Cells (%): 67%
  Population Normal (%): 99%
  Population Pyknosed Nuclei (%): 26%
  Population Tubulin-Different-Phenotype (%): 29%
  Total Cell Count: 120
[2]
  Population Apoptotic (%): 44%
  Population Fragmented Nuclei (%): 27%
  Population Healthy Nuclei (%): 43%
  Population Hoechst High Intensity Objects (%): 7%
  Population Membrane Permeable-Phenotype (%): 10%
  Population Mitochondria Different-Phenotype (%): 0%
  Population Mitotic Cells (%): 56%
  Population Normal (%): 92%
  Population Pyknosed Nuclei (%): 29%
  Population Tubulin-Different-Phenotype (%): 56%
  Total Cell Count: 92
[3]
  Population Apoptotic (%): 55%
  Population Fragmented Nuclei (%): 15%
  Population Healthy Nuclei (%): 54%
  Population Hoechst High Intensity Objects (%): 3%
  Population Membrane Permeable-Phenotype (%): 0%
  Population Mitochondria Different-Phenotype (%): 17%
  Population Mitotic Cells (%): 44%
  Population Normal (%): 96%
  Population Pyknosed Nuclei (%): 30%
  Population Tubulin-Different-Phenotype (%): 77%
  Total Cell Count: 204
[4]
  Population Apoptotic (%): 31%
  Population Fragmented Nuclei (%): 24%
  Population Healthy Nuclei (%): 34%
  Population Hoechst High Intensity Objects (%): 4%
  Population Membrane Permeable-Phenotype (%): 6%
  Population Mitochondria Different-Phenotype (%): 14%
  Population Mitotic Cells (%): 68%
  Population Normal (%): 95%
  Population Pyknosed Nuclei (%): 41%
  Population Tubulin-Different-Phenotype (%): 87%
  Total Cell Count: 148
[5]
  Population Apoptotic (%): 58%
  Population Fragmented Nuclei (%): 16%
  Population Healthy Nuclei (%): 69%
  Population Hoechst High Intensity Objects (%): 3%
  Population Membrane Permeable-Phenotype (%): 1%
  Population Mitochondria Different-Phenotype (%): 9%
  Population Mitotic Cells (%): 41%
  Population Normal (%): 96%
  Population Pyknosed Nuclei (%): 13%
  Population Tubulin-Different-Phenotype (%): 38%
  Total Cell Count: 128
[6]
  Population Apoptotic (%): 37%
  Population Fragmented Nuclei (%): 32%
  Population Healthy Nuclei (%): 41%
  Population Hoechst High Intensity Objects (%): 10%
  Population Membrane Permeable-Phenotype (%): 5%
  Population Mitochondria Different-Phenotype (%): 8%
  Population Mitotic Cells (%): 62%
  Population Normal (%): 90%
  Population Pyknosed Nuclei (%): 26%
  Population Tubulin-Different-Phenotype (%): 59%
  Total Cell Count: 100
[7]
  Population Apoptotic (%): 67%
  Population Fragmented Nuclei (%): 23%
  Population Healthy Nuclei (%): 51%
  Population Hoechst High Intensity Objects (%): 5%
  Population Membrane Permeable-Phenotype (%): 0%
  Population Mitochondria Different-Phenotype (%): 28%
  Population Mitotic Cells (%): 32%
  Population Normal (%): 95%
  Population Pyknosed Nuclei (%): 24%
  Population Tubulin-Different-Phenotype (%): 78%
  Total Cell Count: 220
[8]
  Population Apoptotic (%): 41%
  Population Fragmented Nuclei (%): 26%
  Population Healthy Nuclei (%): 38%
  Population Hoechst High Intensity Objects (%): 6%
  Population Membrane Permeable-Phenotype (%): 12%
  Population Mitochondria Different-Phenotype (%): 32%
  Population Mitotic Cells (%): 58%
  Population Normal (%): 93%
  Population Pyknosed Nuclei (%): 35%
  Population Tubulin-Different-Phenotype (%): 94%
  Total Cell Count: 140
[9]
  Population Apoptotic (%): 52%
  Population Fragmented Nuclei (%): 14%
  Population Healthy Nuclei (%): 68%
  Population Hoechst High Intensity Objects (%): 3%
  Population Membrane Permeable-Phenotype (%): 4%
  Population Mitochondria Different-Phenotype (%): 7%
  Population Mitotic Cells (%): 47%
  Population Normal (%): 96%
  Population Pyknosed Nuclei (%): 17%
  Population Tubulin-Different-Phenotype (%): 36%
  Total Cell Count: 128
[10]
  Population Apoptotic (%): 35%
  Population Fragmented Nuclei (%): 38%
  Population Healthy Nuclei (%): 43%
  Population Hoechst High Intensity Objects (%): 4%
  Population Membrane Permeable-Phenotype (%): 14%
  Population Mitochondria Different-Phenotype (%): 4%
  Population Mitotic Cells (%): 64%
  Population Normal (%): 95%
  Population Tubulin-Different-Phenotype (%): 63%
  Total Cell Count: 99
[11]
  Population Apoptotic (%): 80%
  Population Fragmented Nuclei (%): 32%
  Population Healthy Nuclei (%): 50%
  Population Hoechst High Intensity Objects (%): 10%
  Population Membrane Permeable-Phenotype (%): 0%
  Population Mitochondria Different-Phenotype (%): 35%
  Population Mitotic Cells (%): 19%
  Population Normal (%): 89%
  Population Pyknosed Nuclei (%): 17%
  Population Tubulin-Different-Phenotype (%): 77%
  Total Cell Count: 229
[12]
  Population Apoptotic (%): 48%
  Population Fragmented Nuclei (%): 35%
  Population Healthy Nuclei (%): 45%
  Population Hoechst High Intensity Objects (%): 5%
  Population Membrane Permeable-Phenotype (%): 10%
  Population Mitochondria Different-Phenotype (%): 15%
  Population Mitotic Cells (%): 52%
  Population Normal (%): 94%
  Population Pyknosed Nuclei (%): 19%
  Population Tubulin-Different-Phenotype (%): 96%
  Total Cell Count: 136
